Assay results taken from ChEMBL document CHEMBL1255454, “Systematic approach to optimizing specifically targeted antimicrobial peptides against Streptococcus mutans” (2010).
Values after ≈ are worked out from the molar mass of the structure shown. Active and inactive are the calls of the source. No cut-off for these calls is given here.

Key:
[1] = system: Streptococcus sanguinis; assay: Antimicrobial activity against Streptococcus sanguinis assessed as inhibition of bacterial biofilm formation at 50 uM after 10 mins; type: functional
Outline: (§1)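 Mixed-species biofilms were grown 24 h at 37°C anaerobically in TH with 50% filter-sterilized pooled human saliva and 1% sucrose. Inoculum: S. mutans JM11 at 1 × 10^6 CFU/well plus S. oralis, S. gordonii, S. sanguinis, S. mitis and S. salivarius at 2 × 10^5 CFU/well each. Survivors were plated on TH agar for total streptococci and on TH agar with 800 µg/ml spectinomycin for JM11. Detection limit 100 CFU/ml.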

[2] = system: Streptococcus sanguinis; assay: Antimicrobial activity against Streptococcus sanguinis NY101 after 16 to 20 hrs by broth microdilution assay; type: functional
Outline: (§2)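 Broth microdilution. Twofold peptide dilutions were made in 50% BHI–50% sterile water for oral streptococci and in 1× Mueller-Hinton broth for the other bacteria. First round 500 to 0.97 µg/ml; a second round of 64 to 0.5 µg/ml was run in some cases, reporting its mode. Inoculum ~1 × 10^5 CFU/ml, 37°C for 16–20 h. Read A600; MIC taken as complete inhibition or ≥90% turbidity reduction versus peptide-free control.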

[3] = system: Streptococcus mitis; assay: Antimicrobial activity against Streptococcus mitis ATCC 903 at 25 ug/ml after 30 mins by time-kill assay; type: functional, organism-based
Outline: (§3)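 Time-kill. Overnight cultures were diluted in BHI to A600 0.08 and treated with peptide at 25 µg/ml for 30 s to 2 h. Aliquots were diluted 1:50 in BHI, held on ice, plated and counted after 24 h as surviving CFU/ml. Three independent experiments, mean with SD; unpaired Student t test.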

[4] = system: Streptococcus mutans; assay: Antimicrobial activity against Streptococcus mutans UA159 at 25 ug/ml after 30 mins by time-kill assay; type: functional; outline: as §3
[5] = system: Staphylococcus aureus; assay: Antimicrobial activity against methicillin-resistant Staphylococcus aureus after 16 to 20 hrs by broth microdilution assay; type: functional
Outline: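 MRSA grown aerobically in BHI at 37°C. Broth microdilution: 2-fold peptide dilutions in 1× Mueller-Hinton broth, first round 500 to 0.97 µg/ml; if activity below 62.5 µg/ml, sometimes a second round at 64 to 0.5 µg/ml, reporting the mode. Inoculum ~1 × 10^5 CFU/ml, 37°C for 16-20 h. A600 read. MIC = lowest concentration giving complete inhibition or ≥90% turbidity reduction versus peptide-free control.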

[6] = system: Streptococcus mutans; assay: Antimicrobial activity against Streptococcus mutans UA159 after 16 to 20 hrs by broth microdilution assay; type: functional; outline: as §2
[7] = system: Streptococcus mutans; assay: Antimicrobial activity against Streptococcus mutans UA159 assessed as inhibition of bacterial biofilm formation at 25 uM after 3 mins by fluorescence assay; type: functional
Outline: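 S. mutans UA159 overnight culture was diluted 1:5,000 in TH with 1% sucrose and grown as biofilm for 24 h. Biofilms were exposed 3 min at room temperature to 25 µM fluorescein-labelled peptide in HEPES/NaHCO3/NaCl/MgCl2 buffer with 0.1% CTAB, pH 7.4, then washed twice. Green fluorescence images were taken and biofilm-associated green pixels quantified as binding intensity units.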

[8] = system: Streptococcus gordonii str. Challis; assay: Antimicrobial activity against Streptococcus gordonii Challis DL1 at 25 ug/ml after 30 mins by time-kill assay; type: functional; outline: as §3
[9] = system: Streptococcus mitis; assay: Antimicrobial activity against Streptococcus mitis ATCC 903 after 16 to 20 hrs by broth microdilution assay; type: functional; outline: as §2
[10] = system: Streptococcus mitis; assay: Antimicrobial activity against Streptococcus mitis assessed as inhibition of bacterial biofilm formation at 50 uM after 10 mins; type: functional; outline: as §1
[11] = system: Streptococcus mutans; assay: Antimicrobial activity against Streptococcus mutans UA159 assessed as inhibition of viability of bacterial biofilm at 25 ug/ml treated for 1 min measured after 4 hrs; type: functional
Outline: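 S. mutans biofilms were seeded from overnight culture diluted 1:50 in TH broth with 0.5% sucrose, centrifuged, and grown 4 h anaerobically at 37°C. They were exposed to peptide in 1× PBS for about 1 min, washed, and given fresh TH broth without sucrose. Recovery was read as A600 after 4 h anaerobic incubation at 37°C. Three experiments; unpaired t test.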

[12] = system: Pseudomonas aeruginosa; assay: Antimicrobial activity against Pseudomonas aeruginosa PAK after 16 to 20 hrs by broth microdilution assay; type: functional; outline: as §2
[13] = Antimicrobial activity against Streptococcus gordonii Challis DL1 after 16 to 20 hrs by broth microdilution assay; type: functional, Streptococcus gordonii str. Challis; outline: as §2
[14] = system: Streptococcus salivarius; assay: Antimicrobial activity against Streptococcus salivarius assessed as inhibition of bacterial biofilm formation at 50 uM after 10 mins; type: functional; outline: as §1
[15] = system: Streptococcus sanguinis; assay: Antimicrobial activity against Streptococcus sanguinis NY101 at 25 ug/ml after 30 mins by time-kill assay; type: functional, organism-based; outline: as §3
[16] = system: Streptococcus gordonii; assay: Antimicrobial activity against Streptococcus gordonii assessed as inhibition of bacterial biofilm formation at 50 uM after 10 mins; type: functional; outline: as §1
[17] = system: Streptococcus oralis; assay: Antimicrobial activity against Streptococcus oralis assessed as inhibition of bacterial biofilm formation at 50 uM after 10 mins; type: functional; outline: as §1
[18] = system: Escherichia coli; assay: Antimicrobial activity against Escherichia coli W3110 after 16 to 20 hrs by broth microdilution assay; type: functional; outline: as §2
[19] = system: Enterococcus faecalis; assay: Antimicrobial activity against Enterococcus faecalis after 16 to 20 hrs by broth microdilution assay; type: functional; outline: as §2
[20] = system: Streptococcus sobrinus; assay: Antimicrobial activity against Streptococcus sobrinus ATCC 33478 after 16 to 20 hrs by broth microdilution assay; type: functional; outline: as §2
[21] = system: Streptococcus mutans; assay: Antimicrobial activity against Streptococcus mutans JM11 assessed as inhibition of bacterial biofilm formation at 50 uM after 10 mins; type: functional; outline: as §1

Molecule | MIC [2] | MIC [5] | MIC [6] | inhibition [7] | MIC [9] | inhibition [11] | MIC [12] | MIC [13] | MIC [18] | MIC [19] | MIC [20] | also measured
H-RWRWRWF-NH2 | 32 µg/mL | 32 µg/mL | 4 µg/mL | Active | 32 µg/mL | Active | 32 µg/mL | 32 µg/mL | – | – | – | inhibition [1]: inactive; Activity [3]: Active; Activity [4]: Active; Activity [8]: Active; inhibition [10]: inactive; inhibition [14]: inactive; Activity [15]: Active; inhibition [16]: inactive; inhibition [17]: inactive
H-FHFHLHFSATFIKHFIHRF-NH2 | 62.5 µg/mL | 125 µg/mL | 16 µg/mL | Active | – | – | 125 µg/mL | – | 125 µg/mL | 62.5 µg/mL | 250 µg/mL | –
H-FIKHFIHRFSATRWRWRWF-NH2 | 32 µg/mL | 125 µg/mL | 8 µg/mL | Active | 16 µg/mL | Active | 62.5 µg/mL | 32 µg/mL | – | – | – | inhibition [1]: inactive; inhibition [10]: inactive; inhibition [14]: inactive; inhibition [21]: Active; inhibition [16]: inactive; inhibition [17]: inactive
CC[C@H](C)[C@H](NC(=O)[C@H](Cc1ccccc1)NC(=O)[C@H](Cc1cnc[nH]1)NC(=O)[C@H](CCCCN)NC(=O)[C@@H](NC(=O)[C@H](Cc1ccccc1)NC(=O)[C@@H]1CCCN1C(=O)[C@H](Cc1ccc(O)cc1)NC(=O)[C@@H]1CCCN1C(=O)[C@H](Cc1ccccc1)NC(=O)[C@@H](Cc1cnc[nH]1)NC(=O)[C@@H](CC(C)C)NC(=O)[C@@H](Cc1cnc[nH]1)NC(=O)[C@@H](Cc1ccccc1)NC(=O)[C@@H](Cc1cnc[nH]1)NC(=O)[C@H](N)Cc1ccccc1)[C@@H](C)CC)C(=O)N[C@@H](Cc1cnc[nH]1)C(=O)N[C@@H](CCCNC(=N)N)C(=O)N[C@@H](Cc1ccccc1)C(N)=O | 62.5 µg/mL (≈ 24.3 µM) | > 500 µg/mL | 32 µg/mL (≈ 12.5 µM) | – | – | – | 125 µg/mL (≈ 48.7 µM) | – | 125 µg/mL (≈ 48.7 µM) | 250 µg/mL (≈ 97.4 µM) | 62.5 µg/mL (≈ 24.3 µM) | –
H-FHFHLHFPSGSPFIKHFIHRF-NH2 | 62.5 µg/mL | > 500 µg/mL | 62.5 µg/mL | Active | – | – | > 500 µg/mL | – | 125 µg/mL | 250 µg/mL | 62.5 µg/mL | –
H-WWQDWWNEW-NH2 | > 500 µg/mL | > 500 µg/mL | > 500 µg/mL | Active | > 500 µg/mL | – | > 500 µg/mL | > 500 µg/mL | > 500 µg/mL | > 500 µg/mL | > 500 µg/mL | –
N=C(NCCCCCCNC(=N)NC(=N)Nc1ccc(Cl)cc1)NC(=N)Nc1ccc(Cl)cc1 [CHLORHEXIDINE] | – | – | – | – | – | Active | – | – | – | – | – | inhibition at 50 µM [1]: 95%; inhibition at 50 µM [10]: 95%; inhibition at 50 µM [14]: 95%; inhibition at 50 µM ([21]; JM11, 10 min): 95%; inhibition at 50 µM [16]: 95%; inhibition at 50 µM [17]: 95%
H-FHFHLHFGGGFIKHFIHRF-NH2 | 62.5 µg/mL | 125 µg/mL | 32 µg/mL | – | – | – | 62.5 µg/mL | – | 62.5 µg/mL | 62.5 µg/mL | 62.5 µg/mL | –
H-FHFHLHFPSPSPFIKHFIHRF-NH2 | 125 µg/mL | > 500 µg/mL | 32 µg/mL | – | – | – | 125 µg/mL | – | 62.5 µg/mL | 250 µg/mL | 125 µg/mL | –
H-WWHSWWSTW-NH2 | 125 µg/mL | > 125 µg/mL | 125 µg/mL | Active | 125 µg/mL | – | > 125 µg/mL | 125 µg/mL | 125 µg/mL | > 125 µg/mL | 125 µg/mL | –
